The record followed here is ChEMBL document CHEMBL1138483, “Toward second generation hepatitis C virus NS3 serine protease inhibitors: discovery of novel P4 modified analogues with improved potency and pharmacokinetic profile” (J Med Chem, 2009).

Data set [1] can be described thus: AUC (0 to 6 hrs) in rat at 10 mg/kg, po. Also noted: time < 6 hr, dose 10 mg/kg, route oral. The following applies: plasma. Format: ADME, organism-based.
Data set [2] in a line: Drug level in rat liver at 10 mg/kg, po after 6 hrs. The class given is ADME, organism-based. Also noted: dose 10 mg/kg, route oral. The following applies: read-out: Drug uptake. An outline of the steps:
(§1)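 Oral dosing in rats at 10 mpk as a suspension in 0.4% HPMC; liver concentration measured in ng/g tissue at 1 h or 6 h after dosing.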

Data set [3] in a line: Binding affinity to HCV NS3 protease by spectrophotometry. Also noted: species or system Hepacivirus hominis.
The test system of data set [4] is Hepatitis C virus. Kind of data set: Antiviral activity against HCV replication in human hepatoma cells by replicon assay. The class given is functional, Hepacivirus hominis. For orientation: In antiviral work, replicon cells carry a viral genome segment that copies itself.
Data set [5] can be described thus: Drug level in rat liver at 10 mg/kg, po after 1 hr. The class given is ADME, organism-based. Further details: dose 10 mg/kg, route oral. As to conditions: read-out: Drug uptake. The method, boiled down: as §1
Data set [6] relates to Rattus norvegicus. In words: AUC in rat at 10 mg/kg, po. The class given is ADME, organism-based, Plasma. Also noted: dose 10 mg/kg, route oral. The following applies: in vivo.
A short description of data set [7]: AUC in po dosed rat. Format: ADME, organism-based. The following applies: plasma.
Data set [8] can be described thus: Bioavailability in rat at 10 mg/kg, po. Format: ADME, organism-based. As to conditions: in vivo.
Data set [9] can be described thus: AUC (0 to 24 hrs) in rat at 10 mg/kg, po. As to conditions: plasma. Format: ADME, organism-based. Further details: time < 24 hr, dose 10 mg/kg, route oral.

Each structure is given as a SMILES string. pKi: −log10 of the molar value.

`C#CCCC(NC(=O)[C@@H]1[C@@H]2[C@H](CN1C(=O)[C@@H](NC(=O)N[C@H](COC(=O)NCC(C)C)C(C)(C)C)C1(C)CCCCC1)C2(C)C)C(=O)C(=O)NCC=C` (some centres undefined): the AUC(0-t) – broadly, exposure summed from dosing to a finite time, without extrapolation to infinity – at 6 h in data set [1] was 4.9 µM·h. Also, in [2], the concentration at 6 h was determined as 750 ng/g. Besides, the pKi (commonly the negative decadic logarithm of the Ki, by convention in mol/L) in [3] is 8.05. Also, in data set [4], the 90% effect level (EC90) was put at 70 nM.
On to `CCNC(=O)OC[C@@H](NC(=O)N[C@H](C(=O)N1C[C@H]2[C@@H]([C@H]1C(=O)NC(CC1CCC1)C(=O)C(N)=O)C2(C)C)C1Cc2ccccc2C1)C(C)(C)C` (some centres undefined), for which the concentration at 1 h in data set [5] was found to be 244 ng/g. Also, in data set [6], the AUC (as a rule, concentration integrated over time) stood at 0.3 µM·h. In addition, the negative logarithm of the Ki (pKi) in data set [3] was 8.15. In addition, the EC90 (commonly the concentration at which the effect reaches the 90% level) in data set [4] stood at 100 nM.
The molecule `C#CCCC(NC(=O)[C@@H]1[C@@H]2[C@H](CN1C(=O)[C@@H](NC(=O)N[C@H](COC(=O)NC(C)C)C(C)(C)C)C1(C)CCCCC1)C2(C)C)C(=O)C(=O)NCC=C` (some centres undefined) yielded an AUC(0-t) at 6 h in data set [1] of 7.9 µM·h. In data set [2], the concentration at 6 h was determined as 1110 ng/g. The molecule also gave a negative-log Ki (pKi) in data set [3] of 8.10. Also, in data set [4], the 90% effect level (EC90) was put at 150 nM.
Take `COC[C@@H](NC(=O)N[C@H](C(=O)N1C[C@H]2[C@@H]([C@H]1C(=O)NC(CC1CCC1)C(=O)C(N)=O)C2(C)C)C1Cc2ccccc2C1)C(C)(C)C` (some centres undefined): the AUC in data set [7] was determined as 0.1 µM·h. This molecule also had a pKi in [3] of 7.82. This molecule also returned a concentration for an effect of 90% (EC90) in [4] of 200 nM.
In the case of `C=CCNC(=O)C(=O)C(CCC)NC(=O)[C@@H]1[C@@H]2[C@H](CN1C(=O)[C@@H](NC(=O)N[C@H](COC(=O)NC(C)C)C(C)(C)C)C1(C)CCCCC1)C2(C)C` (some centres undefined), in data set [1], the AUC(0-t) at 6 h came out at 6.6 µM·h. Also, the concentration at 6 h in data set [2] was 808 ng/g. The same molecule had a pKi in data set [3] of 7.62. In data set [4], this molecule returned an EC90 of 150 nM.
`C#CCCC(NC(=O)[C@@H]1[C@@H]2[C@H](CN1C(=O)[C@@H](NC(=O)N[C@H](COC(=O)NCC)C(C)(C)C)C1(C)CCCCC1)C2(C)C)C(=O)C(=O)NCC=C` (some centres undefined): in data set [8], the bioavailability (commonly dose-corrected exposure relative to a reference, in per cent) worked out at 43%. The concentration at 6 h in [2] was 1110 ng/g. Moreover, the negative-log Ki (pKi) in data set [3] is 8.05. Moreover, the 90% effect level in data set [4] (EC90) was put at 150 nM. In [9], this molecule yielded an AUC(0-t) at 24 h of 26 µM·h.
`C#CCCC(NC(=O)[C@@H]1[C@@H]2[C@H](CN1C(=O)[C@@H](NC(=O)N[C@H](COC(=O)NCC1CC1)C(C)(C)C)C1(C)CCCCC1)C2(C)C)C(=O)C(=O)NCC=C` (some centres undefined) showed an AUC(0-t) at 6 h in [1] of 5 µM·h. Moreover, the concentration at 6 h in [2] is 581 ng/g. The negative-log Ki (pKi) in [3] is 8.15. The 90% effect concentration (EC90) in [4] stood at 70 nM.
On to `C#CCCC(NC(=O)[C@@H]1[C@@H]2[C@H](CN1C(=O)[C@@H](NC(=O)N[C@H](COC(=O)NCC1CCCCC1)C(C)(C)C)C1(C)CCCCC1)C2(C)C)C(=O)C(=O)NCC=C` (some centres undefined), for which the pKi in data set [3] is 7.70. In [4], this molecule gave an EC90 of 250 nM.
`CNC(=O)OC[C@@H](NC(=O)N[C@H](C(=O)N1C[C@H]2[C@@H]([C@H]1C(=O)NC(CC1CCC1)C(=O)C(N)=O)C2(C)C)C1Cc2ccccc2C1)C(C)(C)C` (some centres undefined) gave a negative logarithm of the Ki (pKi) in [3] of 8.05. The same molecule had an EC90 in data set [4] of 200 nM.
For `C#CCCC(NC(=O)[C@@H]1[C@@H]2[C@H](CN1C(=O)[C@@H](NC(=O)N[C@H](COC(=O)NCC)C(C)(C)C)C1(C)CCCCC1)C2(C)C)C(=O)C(=O)NCC` (some centres undefined), in that order: 7.68 and 200 nM.
In the same order, the values of `CCNC(=O)OC[C@@H](NC(=O)N[C@H](C(=O)N1C[C@H]2[C@@H]([C@H]1C(=O)NC(CC1CC1)C(=O)C(N)=O)C2(C)C)C1Cc2ccccc2C1)C(C)(C)C` (some centres undefined) are 8.15 and 200 nM.
The molecule `C=CCNC(=O)C(=O)C(CCC)NC(=O)[C@@H]1[C@@H]2[C@H](CN1C(=O)[C@@H](NC(=O)N[C@H](COC(=O)NCC)C(C)(C)C)C1Cc3ccccc3C1)C2(C)C` (some centres undefined) came in with an AUC(0-t) at 6 h in data set [1] of 0.7 µM·h. In data set [3], this molecule gave a negative-log Ki (pKi) of 7.48. In addition, the 90% effect level in data set [4] (EC90) was put at 400 nM.
